# Screens (PubChem)
# Compounds with a hit are over-represented: about 3.1% of the library has one in this group of screens.
# CHO parental Ca: counter-screen: ATP calcium response change in parental CHO cells. actives 0.63% (n = 330,000). parental CHO-K1, ATP-induced calcium, Fluo-8 fluorescence. inhibition, % at 5.6 µM;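 active means inhibition above that plate's mean sample inhibition plus 3 SD, cut at about 26% in these data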;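 further: 0% = ATP-challenged DMSO wells and 100% = DMSO wells without ATP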
#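 Assay system: untransfected parental CHO cell line. Also added: ATP agonist challenge. Dosing: one dose, 5.6 µM nominal. Measured by: Fluo-8 fluorescence. Read-out: % inhibition. Benchmarks: ATP wells versus no-ATP DMSO wells. Repeats: no replicates.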
# OX1R antag-1: blocks the human orexin 1 receptor; O43613; OX1R-expressing cells, FRET antagonist read-out; inhibition, % at 6.6 µM; actives 1.8% (n = 330,000); in the data active means inhibition mostly above about 38%, no sharp cut-off; inactive means mostly below about 40%;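 further: 0% = agonist challenge alone and 100% = reference antagonist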
# GPR7 antag: human neuropeptides B/W receptor 1 antagonism; P48145; GPR7-expressing cells, fluorescence antagonist assay; inhibition, % at 4.4 µM; actives 1.1% (n = 290,000); in the data active means inhibition above about 16%, passing the limit was not always enough;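 further: cells stimulated with the agonist NPW; 0% = agonist with vehicle and 100% = vehicle without agonist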
# Target sequence (P48145 whole entry, looked up): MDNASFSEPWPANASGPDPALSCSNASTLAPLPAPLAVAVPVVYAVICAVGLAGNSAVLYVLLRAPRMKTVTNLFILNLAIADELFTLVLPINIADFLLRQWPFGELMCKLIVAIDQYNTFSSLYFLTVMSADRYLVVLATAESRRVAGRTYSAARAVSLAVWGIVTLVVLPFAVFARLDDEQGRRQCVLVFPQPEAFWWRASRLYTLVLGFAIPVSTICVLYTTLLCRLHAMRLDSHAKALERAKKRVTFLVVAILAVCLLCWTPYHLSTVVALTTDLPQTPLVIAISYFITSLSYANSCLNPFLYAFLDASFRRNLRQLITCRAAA
# OX1R antag-2: antagonists of human orexin 1 receptor; CHO/OX1R cells, Fluo-8 calcium fluorescence, orexin A; inhibition, % at 5 µM; actives 0.43% (n = 330,000); AID 434989;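 active means inhibition above its plate's threshold, mean inhibition of all tested compounds on the plate plus 3 SD, cut at about 37% in these data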;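 further: 0% = orexin A challenge wells and 100% = SB-334867-A antagonist wells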
# GalR3 antagonist: blocks the human galanin receptor 3; actives 0.44% (n = 360,000); AID 651719; inhibition, % at 3 µM; HEK293 GalR3-CNG cAMP membrane potential fluorescence; galR3 body fused to GalR1 C-terminus;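 active means inhibition above the screen-wide average plus 3 SD, cut at about 13% in these data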;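 further: forskolin and galanin both at EC90 stimulate the cells; cAMP rise reported by CNG channel membrane potential dye signal; 0% = forskolin plus galanin with DMSO and 100% = forskolin alone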
# Target sequence (O60755 1-299 limits assumed): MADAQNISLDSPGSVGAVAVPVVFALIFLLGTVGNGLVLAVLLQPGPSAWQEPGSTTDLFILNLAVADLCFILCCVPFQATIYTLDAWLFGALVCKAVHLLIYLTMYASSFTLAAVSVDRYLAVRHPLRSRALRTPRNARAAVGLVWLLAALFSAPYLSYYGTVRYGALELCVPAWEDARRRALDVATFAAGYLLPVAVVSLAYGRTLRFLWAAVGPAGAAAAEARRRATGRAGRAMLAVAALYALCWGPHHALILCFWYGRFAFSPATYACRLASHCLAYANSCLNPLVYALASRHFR
# GPR7 antag conf: confirmation of human GPR7 antagonists | shares compounds with GPR7 antag | GPR7-expressing cells, calcium fluorescence antagonist mode | inhibition, % at 4.4 µM | actives 52% (n = 2,400) | AID 1952; in the data active means inhibition above about 24%;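 further: stimulated with the GPR7 agonist NPW; 0% = agonist plus vehicle and 100% = vehicle alone without agonist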
# MCHR1 antagonist: antagonizes human MCHR1, a GPR7 antagonist counter-screen. shares compounds with GPR7 antag. MCHR1-expressing cells, fluorescence antagonist assay. inhibition, % at 4.4 µM. actives 62% (n = 2,400). AID 2148; in the data active means inhibition above about 22%;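 further: 0% = vehicle with agonist and 100% = vehicle without agonist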
# * marks the source's active call; other numbers are inactive results; . = no result given.
SMILES,CHO parental Ca,OX1R antag-1,GPR7 antag,OX1R antag-2,GalR3 antagonist,GPR7 antag conf,MCHR1 antagonist
CC1(C(=O)NS(=O)(=O)c2ccccc2C(F)(F)F)CCN1C(=O)c1cccc(F)c1 (centres undefined),.,.,.,.,-5.8,.,.
COC(=O)c1ccc(-c2ccc(/C=N/NC(=O)CC3(C)OCCCO3)o2)cc1,-15.7,16.6,23.9*,-17.8,-8.2,0.1,11.5
COc1ccccc1CC(Cc1nc2ccccc2[nH]1)c1nc2ccccc2[nH]1 (centres undefined),-27.4,-16.5,15.4,-17.4,-5.5,.,.
CCn1c(=O)c2c(n3c(=S)[nH]nc13)-c1ccccc1CC21CCCCC1,-20.8,5.5,-11.2,-8.2,-6.7,.,.
COc1ccc2c(=O)c(-c3cnn(-c4ccccc4)c3)c(C)oc2c1,-9.0,38.4,-5.8,-29.4,-11.5,.,.
CCOCCCNC(=S)N1C2CCC1CC(NC(=O)Nc1ccc(C(=O)OCC)cc1)C2 (centres undefined),-13.0,28.0,26.3*,-7.3,1.1,-7.3,1.5
Cc1nc2ccc([N+](=O)[O-])cc2c(=O)n1Cc1cccc(Br)c1,7.0,28.2,46.5*,-15.4,-8.2,32.4*,35.5*
Clc1ccc(-n2c(SC/C=C/c3ccccc3)nnc2-c2cccnc2)cc1,-26.0,5.5,31.5*,-15.8,-6.7,26.9*,21.0
Cc1cccc(N/C(N)=N/c2nc(C)cc(C)n2)c1,23.2,13.8,28.5*,17.2,-5.3,38.9*,54.4*
COc1cc(C(=O)NNC(=O)c2cccn2C)cc(OC)c1OC,-6.2,11.2,.,-6.9,-3.0,.,.
CCOC(CNC(=O)CN1C(=O)COc2ccc(S(=O)(=O)N3CCCC3)cc21)OCC,-22.5,16.1,-26.2,-14.2,0.0,.,.
CCC(=O)N1CCN(c2ccccc2NC(=O)Cc2ccccc2)CC1,-14.8,19.3,22.3*,-32.1,-2.9,15.3,22.0*
Cc1ncc(CN2CCCC(CCC(=O)NCc3ccc(F)c(F)c3)C2)s1 (centres undefined),-28.8,29.4,4.8,-29.3,11.1,.,.
COc1cccc(CNC(=O)CCS(=O)(=O)c2cccc3nsnc23)c1,-2.8,35.5,4.3,-22.2,-1.5,.,.
O=c1cc2c(nn1Cc1ccc(F)cc1)-c1ccccc1CC2,-2.5,5.0,34.8*,-22.3,-9.9,0.5,10.9
CC(C)(C)n1nnnc1C(c1cccs1)N1CCCc2ccccc21 (centres undefined),-20.1,8.8,-6.3,-16.6,-0.9,.,.
COc1ccc(C(=O)Nc2ccc(N3CCCC3)cc2)cc1,-5.4,29.5,-3.6,-2.2,1.8,.,.
CC(NCC(=O)Nc1ccccc1C(=O)NC1CC1)c1cccs1 (centres undefined),-17.2,29.3,.,-8.9,-5.9,.,.
Cc1ccc(CSCCNC(=O)CSCc2ccc([N+](=O)[O-])cc2)cc1,-17.2,7.4,26.7*,-18.2,-4.1,49.0*,44.8*
O=c1c2ccccc2n(CC(O)CN2CCOCC2)c2ccccc12 (centres undefined),-24.8,30.7,42.1*,-28.1,-14.3,0.8,0.2
CCc1ccc(NC(=O)C2(c3ccccc3)CC2(Cl)Cl)cc1 (centres undefined),14.4,12.6,28.7*,52.3*,-8.2,64.6*,76.1*
O=C(c1cnccn1)N(Cc1ccco1)C1(C(=O)NC2CCCC2)CCCCC1,-10.1,9.0,40.2*,-11.8,-4.6,30.6*,15.9
CCc1ccc(OCC(=O)NNC(=O)Cc2ccc(S(=O)(=O)N3CCOCC3)s2)cc1,-7.1,5.5,.,-1.2,-0.7,.,.
Cc1c(C(=O)N2CCN(Cc3ccc4c(c3)OCO4)CC2)sc2ncnc(N3CCN(c4ccccc4F)CC3)c12,-12.2,8.5,75.2*,-12.9,5.5,54.5*,81.7*
O=C(O)CCn1c(=O)[nH]c(=O)n(CCC(=O)O)c1=O,-10.5,9.8,24.2*,-15.8,2.9,-2.5,-6.8
SMILES,CHO parental Ca,OX1R antag-1,GPR7 antag,OX1R antag-2,GalR3 antagonist,GPR7 antag conf,MCHR1 antagonist
Cc1cc(C)cc(C(=O)NCCC(=O)NCc2cc(=O)n(C)c(=O)n2C)c1,6.9,10.6,-15.7,-5.0,5.4,.,.
CCOc1cc(NC(=S)NCCCN2CCOCC2)c(OCC)cc1NC(=O)c1ccco1,-16.1,19.5,-4.1,-40.1,-10.2,.,.
Cc1ccc(CC(=O)Nc2ccncc2)cc1,22.4,12.3,33.3*,-3.2,-2.3,2.3,39.8*
CN(C)S(=O)(=O)n1cc(/C=C(\NC(=O)c2ccccc2Cl)C(=O)N2CCCC2)c2ccccc21,-19.2,3.0,31.5*,-6.6,-2.9,9.6,34.4*
Cc1ccc([N+](=O)[O-])cc1NC(=O)CN(C1CCCCC1)S(=O)(=O)c1ccc(Cl)cc1,.,.,2.8,.,-7.0,.,.
CCc1cc(=O)oc2c3c(cc(OCC(=O)NCc4ccco4)c12)OC(C)(C)CC3,5.5,10.5,41.2*,-28.5,.,14.6,31.6*
O=C(NCCN1CCN(Cc2ccc([N+](=O)[O-])cc2)CC1)C(=O)Nc1ccccc1,7.2,12.5,7.1,-5.6,5.8,.,.
O=C(c1cnccn1)N(Cc1ccco1)C1(C(=O)NC2CCCCC2)CCCCC1,-7.5,28.7,31.5*,-26.2,-10.2,21.8,14.6
O=C1CCCCN1CCCC(=O)N1CCCC(Nc2ccc(F)c(F)c2)C1 (centres undefined),-18.1,20.2,-5.1,-23.4,3.2,.,.
COC(=O)c1ccc(CSc2nnc(Nc3cccc(OC)c3)s2)o1,-4.7,32.9,46.4*,-10.7,-1.6,0.9,48.3*
COc1ccc(NC(=O)CSc2n[nH]c(C)c2[N+](=O)[O-])cc1,10.3,10.2,22.3*,-9.8,7.0,9.4,8.8
COc1cccc(NC(=O)Nc2nc(SC(C)(C)C)ns2)c1,73.6*,36.5,29.1*,75.1*,-11.2,59.9*,71.6*
O=C(NCCc1c[nH]c2ccccc12)c1ccc2[nH]c(=O)c(=O)[nH]c2c1,1.3,-7.4,40.2*,-18.5,-2.9,-22.8,12.5
C/C(=N\NC(=O)c1nnn(-c2nonc2N)c1C)c1ccc(OCc2ccccc2)cc1,-15.6,7.4,38.7*,-14.2,2.5,-0.7,7.9
COc1ccccc1/C=C(/C#N)C(=O)O,.,.,16.8,.,-7.1,-24.3,15.7
Cc1ccc(N/C(N)=N/c2nc(C)cc(C)n2)cc1,2.8,17.5,75.1*,7.1,-10.4,64.4*,73.4*
O=C1N(c2ccccc2)C[C@@H]2C[C@@H](c3cc4ccccc4o3)N3CCC[C@@]123,.,.,25.3*,.,-11.5,22.8,14.7
CC(CNS(=O)(=O)c1ccc2c(c1)NC(=O)CCS2)c1ccccc1 (centres undefined),-10.1,3.6,-7.6,-8.5,0.5,.,.
Cc1cccc(C)c1N/C=C/c1onc(C)c1[N+](=O)[O-],-22.4,17.9,-14.4,-10.6,-2.9,.,.
